Data on 1 molecule can be found in ChEMBL document CHEMBL1773023, “Potent and selective phosphopeptide mimetic prodrugs targeted to the Src homology 2 (SH2) domain of signal transducer and activator of transcription 3” (J Med Chem, 2011).

The source made the active and inactive calls. The calls are words filed in the database; no cut-off is given here.

One assay has as its system NCI-H520. Kind of assay: Cytotoxicity against human NCI-H520 cells assessed as cell growth inhibition at 5 to 10 uM after 72 hrs by MTT assay. The format is functional. Put shortly:
(§1)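 Cell lines with constitutive Stat3 phosphorylation (melanoma, NSCLC) exposed to prodrug at 5–10 μM. Percent growth inhibition recorded.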

Assay [1] addresses Baculoviral IAP repeat-containing protein 5 (Homo sapiens) (UniProt O15392). Briefly: Inhibition of survivin in human HCC-827 cells at 5 uM after up to 48 hrs by Western blotting. The format is cell-based.
The target in assay [2] is T1, Signal transducer and activator of transcription 1-alpha/beta (Homo sapiens) (UniProt P42224).
T1 sequence (whole entry): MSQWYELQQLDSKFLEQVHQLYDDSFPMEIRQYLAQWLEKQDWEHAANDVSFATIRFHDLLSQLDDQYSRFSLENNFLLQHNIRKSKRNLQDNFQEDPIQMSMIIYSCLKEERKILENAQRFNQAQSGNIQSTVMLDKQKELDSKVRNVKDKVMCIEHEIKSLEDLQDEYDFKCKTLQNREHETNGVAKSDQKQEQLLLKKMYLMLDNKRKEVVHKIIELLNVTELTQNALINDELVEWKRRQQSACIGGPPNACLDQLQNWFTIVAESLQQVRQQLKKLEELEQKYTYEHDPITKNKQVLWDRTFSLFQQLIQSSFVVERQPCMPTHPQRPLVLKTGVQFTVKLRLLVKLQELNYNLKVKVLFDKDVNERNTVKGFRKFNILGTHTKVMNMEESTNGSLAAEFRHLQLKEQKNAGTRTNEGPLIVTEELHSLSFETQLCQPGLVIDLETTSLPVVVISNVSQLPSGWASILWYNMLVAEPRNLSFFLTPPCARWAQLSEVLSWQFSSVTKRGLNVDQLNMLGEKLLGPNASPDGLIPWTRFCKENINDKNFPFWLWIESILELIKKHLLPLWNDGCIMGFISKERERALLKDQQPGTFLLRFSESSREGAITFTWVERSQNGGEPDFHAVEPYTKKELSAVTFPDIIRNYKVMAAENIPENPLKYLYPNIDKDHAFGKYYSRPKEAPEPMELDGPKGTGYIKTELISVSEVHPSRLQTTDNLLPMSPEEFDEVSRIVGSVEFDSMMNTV
Briefly: Inhibition of IFN-gamma-induced Stat1 phosphorylation at Tyr701 in human MDA-MB-468 cells at 5 uM treated 1.5 hrs before IFN-gamma challenge measured after 30 mins by Western blotting. The format is cell-based. Put shortly:
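MDA-MB-468 cells exposed to rising prodrug concentrations for 1.5 h, then interferon γ 25 ng/mL for 30 min; Western blot for pTyr701 and total Stat1.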

Assay [3] addresses T2, Signal transducer and activator of transcription 3 (Homo sapiens, UniProt P40763). Briefly: Inhibition of SH2 domain of Stat3 constitutive phosphorylation at Tyr705 in human MDA-MB-468 cells at 0.1 uM after 2 hrs by Western blotting. In kind it is cell-based. An outline of the steps:
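MDA-MB-468 cells (4×10^5/well, DMEM 10% FCS, overnight) given prodrug from freshly made 10 mM DMSO stock for 2 h. Lysates in Hepes pH 7.4 Triton buffer with phosphatase/protease inhibitors; 12 μg protein on 8% SDS-PAGE, PVDF, probed for pStat3 Y705 by ECL, then stripped and reprobed for total Stat3.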

Another assay deals with A-375. Kind of assay: Cytotoxicity against human A375 cells assessed as cell growth inhibition at 5 to 10 uM after 72 hrs by MTT assay. The format is functional. Put shortly:
as §1

Assay [4] in a line: Cytotoxicity against human NCI-H1819 cells assessed as cell growth inhibition at 5 to 10 uM after 72 hrs by MTT assay. The format is functional. An outline of the steps: as §1
Assay [5] deals with Focal adhesion kinase 1 (Homo sapiens) (UniProt Q05397). Briefly: Inhibition of constitutive FAK phosphorylation at Tyr861 in human MDA-MB-468 cells at 5 uM measured after 2 hrs by Western blotting.
Chain of Focal adhesion kinase 1 (Homo sapiens) (Q05397 2-1052 limits assumed): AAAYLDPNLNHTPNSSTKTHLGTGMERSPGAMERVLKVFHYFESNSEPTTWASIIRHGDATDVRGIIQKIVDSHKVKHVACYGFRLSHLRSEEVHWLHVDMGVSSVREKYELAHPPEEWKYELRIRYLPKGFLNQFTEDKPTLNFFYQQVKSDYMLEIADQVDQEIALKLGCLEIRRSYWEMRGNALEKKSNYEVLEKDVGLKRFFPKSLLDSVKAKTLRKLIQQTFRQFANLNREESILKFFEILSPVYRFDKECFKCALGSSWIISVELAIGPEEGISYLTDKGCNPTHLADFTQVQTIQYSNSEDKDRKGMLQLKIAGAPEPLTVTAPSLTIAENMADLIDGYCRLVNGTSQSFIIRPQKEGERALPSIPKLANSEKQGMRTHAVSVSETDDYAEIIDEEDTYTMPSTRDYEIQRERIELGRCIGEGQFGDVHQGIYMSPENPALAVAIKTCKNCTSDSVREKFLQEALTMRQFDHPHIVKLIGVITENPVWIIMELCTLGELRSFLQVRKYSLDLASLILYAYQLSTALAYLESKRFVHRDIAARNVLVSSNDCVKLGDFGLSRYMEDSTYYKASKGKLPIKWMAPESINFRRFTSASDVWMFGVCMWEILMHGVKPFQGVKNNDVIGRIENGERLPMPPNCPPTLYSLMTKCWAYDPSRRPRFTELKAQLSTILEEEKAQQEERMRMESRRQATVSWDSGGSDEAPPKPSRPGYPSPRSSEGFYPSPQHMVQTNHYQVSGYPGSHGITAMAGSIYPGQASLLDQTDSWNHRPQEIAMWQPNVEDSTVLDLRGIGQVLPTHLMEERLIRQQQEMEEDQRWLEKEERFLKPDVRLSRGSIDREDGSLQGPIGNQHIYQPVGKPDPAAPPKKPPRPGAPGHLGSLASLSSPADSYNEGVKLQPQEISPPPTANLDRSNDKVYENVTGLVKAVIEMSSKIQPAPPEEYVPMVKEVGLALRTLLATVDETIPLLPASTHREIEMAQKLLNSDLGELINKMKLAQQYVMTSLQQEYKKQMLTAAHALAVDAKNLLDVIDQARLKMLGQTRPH
For a further assay, the system named is MDA-MB-468. Kind of assay: Decrease of Bcl-xl gene expression in human MDA-MB-468 cells at 5 uM. The format is functional, cell-based.
For assay [6], the target named is T2, Signal transducer and activator of transcription 3. Briefly: Inhibition of SH2 domain of Stat3 phosphorylation at Tyr705 in human SKOV3-ip cells up to 10 uM by Western blotting.

T2 sequence (P40763 whole entry, the tested form may be a part): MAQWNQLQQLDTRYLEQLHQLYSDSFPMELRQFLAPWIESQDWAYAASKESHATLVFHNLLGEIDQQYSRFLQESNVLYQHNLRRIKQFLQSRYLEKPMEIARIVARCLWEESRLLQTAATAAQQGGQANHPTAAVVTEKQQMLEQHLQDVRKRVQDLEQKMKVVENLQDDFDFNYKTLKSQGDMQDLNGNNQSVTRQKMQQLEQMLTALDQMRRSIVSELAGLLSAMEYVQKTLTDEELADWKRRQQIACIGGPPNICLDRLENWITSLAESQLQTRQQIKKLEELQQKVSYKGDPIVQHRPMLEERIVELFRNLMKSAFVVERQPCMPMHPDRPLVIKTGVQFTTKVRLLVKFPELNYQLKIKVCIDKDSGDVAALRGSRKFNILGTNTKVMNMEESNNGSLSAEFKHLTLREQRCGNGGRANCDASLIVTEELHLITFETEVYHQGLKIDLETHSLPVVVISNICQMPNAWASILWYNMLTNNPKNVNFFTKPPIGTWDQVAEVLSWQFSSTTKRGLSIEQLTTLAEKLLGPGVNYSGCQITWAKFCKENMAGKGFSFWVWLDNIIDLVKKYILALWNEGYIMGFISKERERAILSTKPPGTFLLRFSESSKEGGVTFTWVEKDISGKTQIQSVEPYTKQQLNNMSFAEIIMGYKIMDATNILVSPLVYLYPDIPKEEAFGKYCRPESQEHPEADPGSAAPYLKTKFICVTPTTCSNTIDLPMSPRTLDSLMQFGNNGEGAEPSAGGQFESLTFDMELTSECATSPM
Chain of Baculoviral IAP repeat-containing protein 5 (Homo sapiens) (O15392 whole entry): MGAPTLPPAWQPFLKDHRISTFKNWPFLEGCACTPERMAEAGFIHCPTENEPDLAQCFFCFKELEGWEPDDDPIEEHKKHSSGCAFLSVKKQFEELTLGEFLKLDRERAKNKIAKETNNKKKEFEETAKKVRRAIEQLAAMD

For the molecule `C/C(=C\C(=O)N[C@H]1CCc2cccc3c2N(C1=O)[C@H](C(=O)N[C@H](C)CCC(N)=O)C3)c1ccc(C(F)(F)P(=O)(OCOC(=O)C(C)(C)C)OCOC(=O)C(C)(C)C)cc1`, the “growth inhibition (GI)” value (in the assay on NCI-H520; with A-375; in assay [4]) was under 20% each time. Besides, the inhibition result in [1], in assay [2], in assay [3] and in [6] was “Active” each time. Moreover, in assay [5], the inhibition entry is “inactive”. Besides, the result with MDA-MB-468 was inactive.
